Values after ≈ are worked out from the molar mass of the structure shown.
Tests used:
[1] = Selectivity index, ratio of CC50 for human HeLa cells to MIC for Staphylococcus aureus ATCC 25923; format: functional
Summary of the method: (§1)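 Selectivity index is HeLa CC50 (MTS assay) divided by the bacterial MIC.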

[2] = tested on: HeLa; assay: Cytotoxicity against human HeLa cells by MTS assay; format: cell-based
[3] = Selectivity index, ratio of CC50 for human HeLa cells to MIC for Bacillus anthracis; format: functional; summary of the method: as §1
[4] = tested on: Staphylococcus aureus; assay: Antibacterial activity against Staphylococcus aureus ATCC 25923 by broth microdilution method in presence of reserpine; format: functional
[5] = tested on: Staphylococcus aureus; assay: Antibacterial activity against Staphylococcus aureus ATCC 25923 by broth microdilution method; format: functional
[6] = tested on: Bacillus anthracis; assay: Antibacterial activity against Bacillus anthracis by broth microdilution method; format: functional
[7] = Inhibition of Staphylococcus aureus ATCC 25923 replicative DnaB helicase-mediated ATP-dependent dissociation of Hel-5'FAM:Hel-3'BHQ by FRET assay
Summary of the method: (§2)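 Unwinding was read by FRET as helicase-driven, ATP-dependent dissociation of annealed Hel-5′FAM and Hel-3′BHQ oligonucleotides, one fluorescent and the other quencher-labelled. The replicative helicases were prepared as described earlier.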

[8] = biological target: T1, Replicative DNA helicase (Bacillus anthracis, UniProt A0A6L8Q2B7); assay: Inhibition of Bacillus anthracis Sterne 34F2 replicative DNA helicase-mediated ATP-dependent dissociation of Hel-5'FAM:Hel-3'BHQ by FRET assay; parameters: species or system Bacillus anthracis str. Sterne; summary of the method: as §2
T1 sequence (A0A6L8Q2B7 whole entry): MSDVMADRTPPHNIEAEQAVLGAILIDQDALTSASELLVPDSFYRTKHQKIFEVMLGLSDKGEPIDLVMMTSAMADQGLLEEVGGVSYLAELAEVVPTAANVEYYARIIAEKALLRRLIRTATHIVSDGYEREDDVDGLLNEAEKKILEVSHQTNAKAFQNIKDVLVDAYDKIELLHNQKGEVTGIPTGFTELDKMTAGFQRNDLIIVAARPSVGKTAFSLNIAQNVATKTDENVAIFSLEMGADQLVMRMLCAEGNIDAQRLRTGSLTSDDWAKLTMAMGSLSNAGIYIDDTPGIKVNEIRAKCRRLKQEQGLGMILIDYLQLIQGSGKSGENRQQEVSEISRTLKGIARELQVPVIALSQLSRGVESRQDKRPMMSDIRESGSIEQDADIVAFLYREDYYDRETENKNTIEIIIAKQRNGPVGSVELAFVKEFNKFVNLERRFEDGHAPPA

[9] = tested on: Staphylococcus aureus; assay: Antibacterial activity against methicillin-resistant Staphylococcus aureus 1094; format: functional
[10] = tested on: Staphylococcus aureus; assay: Antibacterial activity against methicillin-resistant Staphylococcus aureus 1234558336; format: functional
[11] = tested on: Staphylococcus aureus; assay: Antibacterial activity against methicillin-resistant Staphylococcus aureus 1234549404; format: functional
[12] = tested on: Staphylococcus aureus; assay: Antibacterial activity against methicillin-resistant Staphylococcus aureus 1234547263; format: functional
[13] = tested on: Staphylococcus aureus; assay: Antibacterial activity against methicillin-resistant Staphylococcus aureus 1234544081; format: functional
[14] = tested on: Staphylococcus aureus; assay: Antibacterial activity against methicillin-resistant Staphylococcus aureus 1234522733; format: functional
[15] = tested on: Staphylococcus aureus; assay: Antibacterial activity against methicillin-resistant Staphylococcus aureus 1234543349; format: functional
[16] = tested on: Staphylococcus aureus; assay: Antibacterial activity against Staphylococcus aureus ATCC 25923; format: functional
[17] = tested on: Enterococcus faecium; assay: Antibacterial activity against vancomycin-resistant Enterococcus faecium 1644; format: functional
[18] = tested on: Enterococcus faecium; assay: Antibacterial activity against vancomycin-resistant Enterococcus faecium B42762; format: functional
[19] = tested on: Enterococcus faecium; assay: Antibacterial activity against Enterococcus faecium ATCC 19434; format: functional
[20] = tested on: Enterococcus faecalis; assay: Antibacterial activity against vancomycin-resistant Enterococcus faecalis F118; format: functional
[21] = tested on: Enterococcus faecalis; assay: Antibacterial activity against vancomycin-resistant Enterococcus faecalis 700802; format: functional
[22] = tested on: Enterococcus faecalis; assay: Antibacterial activity against vancomycin-resistant Enterococcus faecalis 51299; format: functional
[23] = tested on: Enterococcus faecalis; assay: Antibacterial activity against vancomycin-resistant Enterococcus faecalis ATCC 51575; format: functional
[24] = tested on: Enterococcus faecalis; assay: Antibacterial activity against Enterococcus faecalis ATCC 29212; format: functional
[25] = tested on: Bacillus licheniformis; assay: Antibacterial activity against Bacillus licheniformis ATCC 14580; format: functional
[26] = tested on: Bacillus anthracis; assay: Antibacterial activity against Bacillus anthracis Sterne; format: functional
[27] = tested on: Bacillus thuringiensis; assay: Antibacterial activity against Bacillus thuringiensis ATCC 10792; format: functional
[28] = tested on: Bacillus subtilis; assay: Antibacterial activity against Bacillus subtilis BD54; format: functional
[29] = tested on: Staphylococcus aureus; assay: Inhibition of Staphylococcus aureus ATCC 25923 single-strand DNA stimulated ATPase activity of replicative DnaB helicase at 50 uM by FRET assay

Cc1c(CCC(=O)O)c(=O)oc2c(C)c(OCc3ccc4ccccc4c3)ccc12
Selectivity Index [1]: <1 | CC50 [2]: 38 µM | Selectivity Index [3]: 7.6 | MIC [4]: > 100 µM | MIC [5]: > 100 µM | MIC [6]: 5 µM (≈ 2.01 µg/mL) | IC50 [7]: 8 µM | IC50 [8]: 9 µM

Cc1c(CCC(=O)O)c(=O)oc2c(C)c(OCc3ccc(-c4ccc(F)cc4F)cc3)ccc12
MIC [5]: > 100 µM | MIC [6]: > 100 µM | IC50 [7]: 4.9 µM | IC50 [8]: 9 µM

Cc1c(CCC(=O)O)c(=O)oc2c(C)c(OCc3ccc4ccc(Cl)cc4n3)ccc12
IC50 [7]: 50 µM | IC50 [8]: 56 µM

Cc1c(CCC(=O)O)c(=O)oc2c(C)c(OCc3ccc(-c4ccc(Cl)c(Cl)c4)cc3)ccc12
Selectivity Index [1]: 6.4 | CC50 [2]: 19.2 µM | Selectivity Index [3]: 6.4 | MIC [4]: 6.3 µM | MIC [5]: 3 µM (≈ 1.49 µg/mL) | MIC [6]: 3 µM (≈ 1.49 µg/mL) | IC50 [7]: 2.4 µM | IC50 [8]: 3 µM

Cc1c(CCC(=O)O)c(=O)oc2c(C)c(OCc3cccc4ccccc34)ccc12
Selectivity Index [1]: <0.06 | Selectivity Index [3]: 0.09 | MIC [5]: > 100 µM | MIC [6]: 65 µM (≈ 26.2 µg/mL)

Cc1c(CCC(=O)O)c(=O)oc2c(C)c(OCc3nccc4ccccc34)ccc12
IC50 [7]: > 100 µM | IC50 [8]: > 100 µM

Cc1c(CCC(=O)O)c(=O)oc2c(C)c(OCc3ccc(-c4ccc(Cl)cc4)cc3)ccc12
MIC [9]: 2.1 µg/mL (≈ 4.54 µM) | MIC [10]: 1.04 µg/mL (≈ 2.25 µM) | MIC [11]: 0.52 µg/mL (≈ 1.12 µM) | MIC [12]: 0.65 µg/mL (≈ 1.4 µM) | MIC [13]: 0.65 µg/mL (≈ 1.4 µM) | MIC [14]: 0.78 µg/mL (≈ 1.68 µM) | MIC [15]: 1.56 µg/mL (≈ 3.37 µM) | MIC [16]: 0.78 µg/mL (≈ 1.68 µM) | MIC [17]: 10.4 µg/mL (≈ 22.5 µM) | MIC [18]: 9.4 µg/mL (≈ 20.3 µM) | MIC [19]: 12.5 µg/mL (≈ 27 µM) | MIC [20]: 3.6 µg/mL (≈ 7.78 µM) | MIC [21]: 16.7 µg/mL (≈ 36.1 µM) | MIC [22]: 4.2 µg/mL (≈ 9.07 µM) | MIC [23]: 25 µg/mL (≈ 54 µM) | MIC [24]: 6.3 µg/mL (≈ 13.6 µM) | MIC [25]: 0.098 µg/mL (≈ 0.212 µM) | MIC [26]: 0.17 µg/mL (≈ 0.367 µM) | MIC [27]: 0.52 µg/mL (≈ 1.12 µM) | MIC [28]: 3.1 µg/mL (≈ 6.7 µM) | inhibition [29]: 8% | CC50 [2]: 25 µM | MIC [5]: 1.25 µM (≈ 0.579 µg/mL) | MIC [6]: 0.625 µM (≈ 0.289 µg/mL) | IC50 [7]: 1 µM | IC50 [8]: 1.5 µM

Cc1c(CCCC(=O)O)c(=O)oc2c(C)c(OCc3ccc(-c4ccccc4)cc3)ccc12
Selectivity Index [1]: <0.8 | CC50 [2]: 31 µM | Selectivity Index [3]: 25 | MIC [4]: > 100 µM | MIC [5]: > 100 µM | MIC [6]: 1.25 µM (≈ 0.553 µg/mL) | IC50 [7]: 2.2 µM | IC50 [8]: 2 µM

Cc1c(CCC(=O)O)c(=O)oc2cc(OCc3cccc(-c4ccccc4)c3)ccc12
Selectivity Index [1]: 1 | CC50 [2]: 10.1 µM | Selectivity Index [3]: 4 | MIC [5]: 10 µM (≈ 4.14 µg/mL) | MIC [6]: 2.5 µM (≈ 1.04 µg/mL) | IC50 [8]: 15 µM

Cc1c(CCC(=O)O)c(=O)oc2cc(OCc3ccccc3-c3ccccc3)ccc12
Selectivity Index [1]: 0.6 | CC50 [2]: 7.8 µM | Selectivity Index [3]: 1.6 | MIC [5]: 12.5 µM (≈ 5.18 µg/mL) | MIC [6]: 5 µM (≈ 2.07 µg/mL) | IC50 [7]: 12 µM | IC50 [8]: 19 µM

Cc1c(CCC(=O)O)c(=O)oc2c(C)c(OCc3cccc(-c4ccccc4)c3)ccc12
Selectivity Index [1]: 0.3 | CC50 [2]: 5.6 µM | Selectivity Index [3]: 9 | MIC [5]: 20 µM (≈ 8.57 µg/mL) | MIC [6]: 0.625 µM (≈ 0.268 µg/mL) | IC50 [7]: 6 µM | IC50 [8]: 7.5 µM

Cc1c(CCC(=O)O)c(=O)oc2c(C)c(OCc3ccc(-c4ccc(F)cc4)cc3)ccc12
Selectivity Index [1]: 6.4 | CC50 [2]: 19.2 µM | Selectivity Index [3]: >24 | MIC [5]: 3 µM (≈ 1.34 µg/mL) | MIC [6]: < 0.8 µM | IC50 [7]: 3.7 µM | IC50 [8]: 5.1 µM

C=CCOc1ccc2c(C)c(CCC(=O)O)c(=O)oc2c1C
IC50 [7]: > 100 µM | IC50 [8]: > 100 µM

Cc1c(CCC(=O)O)c(=O)oc2c(C)c(OCc3ccc(-c4ccccc4C#N)cc3)ccc12
Selectivity Index [1]: 7.8 | CC50 [2]: 19.5 µM | Selectivity Index [3]: 15.6 | MIC [5]: 2.5 µM (≈ 1.13 µg/mL) | MIC [6]: 1.25 µM (≈ 0.567 µg/mL) | IC50 [7]: 4.6 µM | IC50 [8]: 3.8 µM

C#CCOc1ccc2c(C)c(CCC(=O)O)c(=O)oc2c1C
IC50 [7]: > 100 µM | IC50 [8]: > 100 µM

Source: ChEMBL document CHEMBL2177067 (J Med Chem, 2012)
